Laboratory results reported in ChEMBL document CHEMBL1144321, “Synthesis and evaluation of novel peripherally restricted kappa-opioid receptor agonists” (Bioorg Med Chem Lett, 2005).

How the values were obtained:
Rattus norvegicus = assay: In vivo inhibition of formalin induced flinching after intra paw dosing of compound at 300 ug
Mus musculus = assay: Effective dose that induced platform sedation after subcutaneous administration in mice; type: functional; details: sc
How it was run: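 Mice screened first for baseline latency to step fully off a slightly raised platform (11 × 8 × 3 cm); animals with baseline >15 s excluded. Drug or vehicle (20% aqueous creamaphor) given s.c. at back of neck; latency retested 20 min later, 30 s cut-off. % sedation = (test − baseline)/(30 s − baseline) × 100; ED50 from dose–response.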

SMILES | Inhibition (Rattus norvegicus) | ED50 (Mus musculus)
CN(C(=O)Cc1ccc(C(F)(F)F)cc1)[C@H](CN1CCCC1)c1cccc(NC(=O)CCC(=O)O)c1 | 73% | 47 mg/kg
CN(C(=O)Cc1ccc(C(F)(F)F)cc1)[C@H](CN1CCCC1)c1cccc(NS(N)(=O)=O)c1 | 73% | 13 mg/kg
CN(C(=O)Cc1ccc(C(F)(F)F)cc1)C(CN1CCCC1)c1cccc(OCC(=O)O)c1 (racemic) | 93% | > 300 mg/kg
COc1cccc(C(CN2CCCC2)N(C)C(=O)Cc2ccc(C(F)(F)F)cc2)c1 (racemic) | 99% | 
CN(C(=O)Cc1ccc(Cl)c(Cl)c1)C(CN1CCCC1)c1cccc(OCC(=O)O)c1 (stereo not given) [ICI-204448] |  | 5.2 mg/kg
CN(C(=O)Cc1ccc(C(F)(F)F)cc1)C(CN1CCCC1)c1cccc(OCC(=O)OC(C)(C)C)c1 (racemic) | 84% | 140 mg/kg
CN(C(=O)Cc1ccc(C(F)(F)F)cc1)[C@H](CN1CCCC1)c1cccc(NS(C)(=O)=O)c1 | 77% | 89 mg/kg
CN(C(=O)Cc1ccc(C(F)(F)F)cc1)[C@H](CN1CCCC1)c1ccccc1 | 92% | 0.13 mg/kg
CN(C(=O)Cc1ccc(C(F)(F)F)cc1)C(CN1CCCC1)c1cccc(O)c1 (racemic) | 99% | 
